Results gathered from unrelated publications.
Each line is one published result; the experiments were not run side by side.
Read-out: metabolic stability

C=C1NC(=O)[C@H](C)N(O)C(=O)[C@H]([C@@H](O)C(N)=O)N(C)C(=O)[C@H](C)OC(=O)[C@@H]2C[C@H](C)CN2C1=O
half-life (mouse; liver microsomes): > 120 min

Nc1ncnc2c1c(Oc1cc(Cl)ccn1)nn2C1CCC(F)(F)CC1
half-life (mouse; liver microsomes; 1 µM): ~25 min

N=c1c2c(-c3ccccc3)c(-c3ccccc3)n(Cc3ccccc3)c2ncn1[C@H]1CC[C@H](O)CC1
half-life (mouse; liver S9; 1 µM): > 120 min

C[C@]12CC[C@H]3[C@@H](CCC4=CC(=O)CC[C@@]43C)[C@@H]1CC[C@@H]2O
half-life (mouse; liver microsomes; 1 µM): 2.1 min

O=C(c1ccc(-n2sc3ncccc3c2=O)cc1)N1CCOCC1
half-life (mouse; liver microsomes): > 120 min

CN1CCCCC1Cn1cc(C(=O)c2cc([N+](=O)[O-])ccc2I)c2ccccc21 (racemic)
half-life (mouse; liver microsomes): 10.6 min

CCCCCCCCCCCCCCCCOCCCOP(=O)(O)CO[C@H](C)Cn1cnc2c(N)ncnc21.N
half-life (CD-1 mouse; liver microsomes; 3 µM; pH 7.4): > 120 min

Cc1cnc(Nc2ccc(C(=O)NC3CCN(C(=O)COCCOCCOCC(=O)N4CCC(NC(=O)c5ccc(Nc6ncc(C)c(Nc7ccc(Cl)c(NS(=O)(=O)C(C)(C)C)c7)n6)cc5F)CC4)CC3)c(F)c2)nc1Nc1ccc(Cl)c(NS(=O)(=O)C(C)(C)C)c1
half-life (mouse; liver microsomes): 33 min

O=C(c1cc(-n2sc3ncccc3c2=O)ccc1Cl)N1CCOCC1
half-life (mouse; liver microsomes): > 120 min

C[C@H](Cn1cnc2c(N)ncnc21)OCP(=O)(O)OCCCOCCCCCCCCCCCCCCCC(F)(F)F.N
half-life (CD-1 mouse; liver microsomes; 3 µM; pH 7.4): > 120 min

Cc1nc2c(=O)n(C)c(=O)nc-2n(C)n1
half-life (mouse; liver microsomes): > 186 min

Nc1ncnc2c1c(Oc1cc(C(F)(F)F)ccn1)nn2C1CCC(F)(F)CC1
half-life (mouse; liver microsomes; 1 µM): ~25 min

Cc1cc(C)nc(Nc2ncc(C(=O)NCCc3c(C)[nH]c4ccccc34)cn2)c1
half-life (CD-1 mouse; hepatocytes; 1 µM): 39 min
